Series [1] deals with RAW264.7. As to the kind of experiment: Cytotoxicity against mouse RAW264.7 cells assessed as living cells at 7.5 uM by MTT assay. The series is classed as cell-based. The note with it: raw264.7, 7.5 µM. The essentials: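 RAW 264.7 macrophages: MTT viability assay run in parallel with each nitrite (Griess) experiment, same cell line and same compound treatment conditions.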
For orientation: Tetrazolium dyes change colour on reduction, which living cells bring about.

Series [2] deals with T1, Nitric oxide synthase, inducible (Mus musculus) (UniProt P29477).
T1 sequence (whole entry): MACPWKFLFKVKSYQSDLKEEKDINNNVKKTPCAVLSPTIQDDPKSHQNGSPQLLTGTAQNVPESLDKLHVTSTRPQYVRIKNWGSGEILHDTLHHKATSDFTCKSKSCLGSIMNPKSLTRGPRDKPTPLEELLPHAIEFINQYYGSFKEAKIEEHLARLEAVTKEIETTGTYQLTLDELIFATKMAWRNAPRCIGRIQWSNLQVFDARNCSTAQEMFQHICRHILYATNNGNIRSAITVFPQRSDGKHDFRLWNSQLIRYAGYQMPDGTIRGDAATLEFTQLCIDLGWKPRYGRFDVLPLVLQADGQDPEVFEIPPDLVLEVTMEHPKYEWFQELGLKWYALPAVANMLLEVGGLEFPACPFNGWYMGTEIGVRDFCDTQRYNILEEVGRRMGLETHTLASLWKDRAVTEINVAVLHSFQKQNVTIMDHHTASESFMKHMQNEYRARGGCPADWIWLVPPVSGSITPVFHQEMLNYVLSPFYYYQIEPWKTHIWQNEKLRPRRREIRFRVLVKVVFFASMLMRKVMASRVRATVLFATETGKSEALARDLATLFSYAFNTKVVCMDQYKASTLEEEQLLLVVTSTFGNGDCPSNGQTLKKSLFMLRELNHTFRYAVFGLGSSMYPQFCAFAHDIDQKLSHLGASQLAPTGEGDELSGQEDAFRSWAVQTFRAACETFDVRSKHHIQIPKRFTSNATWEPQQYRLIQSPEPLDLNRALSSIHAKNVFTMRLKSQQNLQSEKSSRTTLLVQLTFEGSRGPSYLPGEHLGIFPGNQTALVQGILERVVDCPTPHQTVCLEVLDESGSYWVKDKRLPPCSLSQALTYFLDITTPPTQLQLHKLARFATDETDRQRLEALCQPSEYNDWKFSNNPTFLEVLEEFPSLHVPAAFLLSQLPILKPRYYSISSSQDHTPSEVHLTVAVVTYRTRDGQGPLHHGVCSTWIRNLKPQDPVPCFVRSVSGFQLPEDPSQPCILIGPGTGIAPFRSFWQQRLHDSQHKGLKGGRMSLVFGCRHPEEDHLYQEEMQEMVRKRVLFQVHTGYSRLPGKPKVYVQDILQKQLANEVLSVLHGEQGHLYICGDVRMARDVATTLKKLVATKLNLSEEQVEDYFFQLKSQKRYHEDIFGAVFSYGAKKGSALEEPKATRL
As to the kind of experiment: Inhibition of iNOS induction in mouse RAW264.7 cells assessed as NO production at 7.5 uM. The series is classed as cell-based. In a few lines:
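RAW 264.7 cells seeded at 8 × 10⁴ per well in DMEM/10% FBS and grown 2 days. Then exposed to LPS with compound or DMSO for 20 h. Supernatant nitrite measured by Griess reaction (sulfanilamide/NED) at 550 nm minus 620 nm background, quantified against a sodium nitrite standard curve. At least four experiments in triplicate.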

The target in series [3] is T2, Protein kinase C zeta type (Homo sapiens, UniProt Q05513).
T2 sequence (Q05513 whole entry): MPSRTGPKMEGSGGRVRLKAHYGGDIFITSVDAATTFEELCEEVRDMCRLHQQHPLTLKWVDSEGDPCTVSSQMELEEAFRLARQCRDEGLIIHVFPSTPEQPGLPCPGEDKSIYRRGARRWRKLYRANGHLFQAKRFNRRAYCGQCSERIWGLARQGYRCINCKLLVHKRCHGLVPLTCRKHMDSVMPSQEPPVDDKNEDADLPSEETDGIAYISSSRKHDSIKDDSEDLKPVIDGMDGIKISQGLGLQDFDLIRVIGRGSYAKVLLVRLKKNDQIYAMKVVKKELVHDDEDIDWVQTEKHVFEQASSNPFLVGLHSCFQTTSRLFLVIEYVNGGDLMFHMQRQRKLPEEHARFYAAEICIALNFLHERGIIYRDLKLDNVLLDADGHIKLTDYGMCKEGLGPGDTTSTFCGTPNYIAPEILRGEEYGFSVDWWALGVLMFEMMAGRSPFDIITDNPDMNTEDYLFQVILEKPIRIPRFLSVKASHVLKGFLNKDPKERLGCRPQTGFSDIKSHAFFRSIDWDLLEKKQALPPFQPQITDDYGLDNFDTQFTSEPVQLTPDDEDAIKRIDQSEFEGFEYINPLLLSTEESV
Briefly: Inhibition of human PKCzeta assessed as phosphorylation reaction after 4 mins incubation by cell-free assay.

The target in series [4] is T2, Protein kinase C zeta type. Briefly: Inhibition of PKCzeta in human U937 cells assessed as inhibition of TNFalpha-induced NF-kappaB activation by reporter gene assay. Type of series: cell-based, U-937. (In general: In a reporter assay the amount or activity of a reporter protein is the signal.)
Series [5] addresses T3, Protein kinase C iota type (Homo sapiens) (UniProt P41743).
T3 sequence (whole entry): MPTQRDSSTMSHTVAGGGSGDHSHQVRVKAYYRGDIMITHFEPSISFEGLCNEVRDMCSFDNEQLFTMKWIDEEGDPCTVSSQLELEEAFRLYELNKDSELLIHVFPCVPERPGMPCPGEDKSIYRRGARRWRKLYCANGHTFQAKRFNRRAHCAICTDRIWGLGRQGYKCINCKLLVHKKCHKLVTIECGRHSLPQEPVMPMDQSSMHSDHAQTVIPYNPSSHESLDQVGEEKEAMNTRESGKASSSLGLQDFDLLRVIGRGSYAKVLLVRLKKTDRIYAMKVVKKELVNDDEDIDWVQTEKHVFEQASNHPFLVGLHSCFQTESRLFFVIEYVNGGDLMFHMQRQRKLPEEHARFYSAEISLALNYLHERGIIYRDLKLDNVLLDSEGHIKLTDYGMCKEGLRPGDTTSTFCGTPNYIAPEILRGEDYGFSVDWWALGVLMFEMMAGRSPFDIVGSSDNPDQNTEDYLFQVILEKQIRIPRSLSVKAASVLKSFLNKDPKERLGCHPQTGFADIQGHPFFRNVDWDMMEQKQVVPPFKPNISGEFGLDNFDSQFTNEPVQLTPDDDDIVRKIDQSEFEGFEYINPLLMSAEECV
As to the kind of experiment: Inhibition of PKCiota (unknown origin) at 20 uM. The essentials:
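Cell-free radiometric kinase assay with purified recombinant PKCι under conditions similar to the PKCζ assay. Reaction mixtures preincubated 4 min at 37 °C, then phosphorylation started with γ32P-ATP/Mg2+. Mean of at least two experiments.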

Series [6] deals with Receptor-interacting serine/threonine-protein kinase 2 (Homo sapiens) (UniProt O43353). As to the kind of experiment: Inhibition of human RIPK2 at 10 uM relative to control.
The target of series [7] is Protein kinase C beta type (Homo sapiens) (UniProt P05771). As to the kind of experiment: Inhibition of human PKCbeta2 at 10 uM relative to control.
In series [8] the target is Serine/threonine-protein kinase TBK1 (Homo sapiens) (UniProt Q9UHD2). Briefly: Inhibition of human TBK1 at 10 uM relative to control.
Series [9] has as its target Mitogen-activated protein kinase kinase kinase 7 (Homo sapiens) (UniProt O43318). Briefly: Inhibition of human TAK1 at 10 uM relative to control.
The target in series [10] is Inhibitor of nuclear factor kappa-B kinase subunit beta (Homo sapiens) (UniProt O14920). Briefly: Inhibition of human IKKbeta at 10 uM relative to control.
In series [11] the target is Mitogen-activated protein kinase 14 (Homo sapiens) (UniProt Q16539). As to the kind of experiment: Inhibition of human p38alpha MAPK at 10 uM relative to control.
Series [12] deals with Protein kinase C zeta type (Homo sapiens, UniProt Q05513, V297L). Briefly: Inhibition of PKCzeta val297leu mutant (unknown origin) assessed as phosphorylation reaction after 4 mins incubation by cell-free assay.
For series [13], the species on record is Homo sapiens. Briefly: Ratio of IC50 for PKCzeta val297leu mutant (unknown origin) to IC50 for wild type PKCzeta (unknown origin). The essentials: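 Cell-free radiometric assay with purified recombinant full-length PKCζ wild type or PIF-pocket V297L mutant. Enzyme present at 0.2 μM. 4 min preincubation at 37 °C, reaction started with γ32P-ATP/Mg2+. IC50 values are means of at least two experiments.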

Series [14] deals with T4, Protein kinase C zeta type (Homo sapiens) (UniProt Q05513).
T4 sequence (whole entry): T2 sequence (Q05513 whole entry)
As to the kind of experiment: Inhibition of PKCzeta (unknown origin) expressed in HEK293 cells assessed as reduction in specific activity at 2 to 5 uM for 6 hrs after 30 mins IGF-I stimulation by in serum free medium. Type of series: cell-based. In a few lines:
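HEK293 cells transfected at 80% confluency with GST-PKCζ wild-type or V297L mutant plasmids. Next day switched to DMEM with 0.1% FCS and compound or DMSO for 6 h, then IGF-I 50 ng/mL final for 30 min at 37 °C. Lysed; GST-PKCζ pulled down on glutathione beads and eluted. 50 ng per reaction assayed for kinase activity with myelin basic protein as substrate. Triplicate treatments, two independent experiments.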

The target in series [15] is T4, Protein kinase C zeta type (Homo sapiens). Briefly: Inhibition of PKCzeta in serum-starved human U937 cells assessed as inhibition of TNFalpha-stimulated activation loop phosphorylation at 2.5 to 5 uM by immunoblotting analysis. Type of series: cell-based. To be noted: U-937. In a few lines:
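U937 cells in RPMI/10% FBS, serum-starved 24 h, treated with compound or DMSO for 1 h, then TNFα 50 ng/mL for 30 min. Whole-cell lysates separated by SDS–PAGE (10% gel) and immunoblotted for phospho-PKCζ/λ (Thr410/403), with β-actin as loading control. Near-infrared detection. Two separate experiments.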
For orientation: A western blot detects proteins with antibodies after separation by electrophoresis.

Calls of active or inactive are those of the source. No cut-off for these calls is given here.

Chain of Protein kinase C zeta type (Homo sapiens, UniProt Q05513, V297L) (Q05513 whole entry V297L): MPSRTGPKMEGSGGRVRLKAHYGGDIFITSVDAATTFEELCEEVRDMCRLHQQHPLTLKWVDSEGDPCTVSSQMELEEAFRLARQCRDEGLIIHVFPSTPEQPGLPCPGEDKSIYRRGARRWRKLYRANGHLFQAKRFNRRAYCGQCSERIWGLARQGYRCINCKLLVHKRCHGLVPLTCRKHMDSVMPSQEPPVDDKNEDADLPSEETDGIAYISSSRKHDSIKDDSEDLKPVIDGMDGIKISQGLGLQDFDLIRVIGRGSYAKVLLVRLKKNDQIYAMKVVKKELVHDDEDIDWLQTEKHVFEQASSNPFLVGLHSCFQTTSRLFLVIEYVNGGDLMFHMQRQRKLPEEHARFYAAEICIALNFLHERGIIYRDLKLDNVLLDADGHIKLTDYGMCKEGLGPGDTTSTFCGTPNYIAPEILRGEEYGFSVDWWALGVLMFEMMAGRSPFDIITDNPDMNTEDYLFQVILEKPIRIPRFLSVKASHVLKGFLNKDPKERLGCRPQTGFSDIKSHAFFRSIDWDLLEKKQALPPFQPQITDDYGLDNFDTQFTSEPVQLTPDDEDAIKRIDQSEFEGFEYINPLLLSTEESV
Chain of Protein kinase C beta type (Homo sapiens) (P05771 2-671 limits assumed): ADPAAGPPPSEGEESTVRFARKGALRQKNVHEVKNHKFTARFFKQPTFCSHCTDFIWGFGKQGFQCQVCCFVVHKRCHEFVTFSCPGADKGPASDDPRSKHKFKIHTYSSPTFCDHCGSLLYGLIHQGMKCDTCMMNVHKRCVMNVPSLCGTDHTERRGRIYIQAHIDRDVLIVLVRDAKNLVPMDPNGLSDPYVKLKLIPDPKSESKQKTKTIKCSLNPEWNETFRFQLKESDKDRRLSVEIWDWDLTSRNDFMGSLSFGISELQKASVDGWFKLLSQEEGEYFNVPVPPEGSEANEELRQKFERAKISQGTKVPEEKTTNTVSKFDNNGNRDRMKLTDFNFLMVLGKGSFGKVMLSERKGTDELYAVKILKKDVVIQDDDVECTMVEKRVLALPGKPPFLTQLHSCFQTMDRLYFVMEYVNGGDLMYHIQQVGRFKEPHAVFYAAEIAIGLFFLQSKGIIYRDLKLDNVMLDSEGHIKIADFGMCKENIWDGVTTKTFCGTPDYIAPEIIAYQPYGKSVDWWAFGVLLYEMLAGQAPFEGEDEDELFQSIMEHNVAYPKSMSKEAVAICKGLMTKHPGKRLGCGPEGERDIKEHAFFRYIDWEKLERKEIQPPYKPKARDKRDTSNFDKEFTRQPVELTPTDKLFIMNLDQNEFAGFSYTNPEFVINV
Chain of Serine/threonine-protein kinase TBK1 (Homo sapiens) (Q9UHD2 whole entry): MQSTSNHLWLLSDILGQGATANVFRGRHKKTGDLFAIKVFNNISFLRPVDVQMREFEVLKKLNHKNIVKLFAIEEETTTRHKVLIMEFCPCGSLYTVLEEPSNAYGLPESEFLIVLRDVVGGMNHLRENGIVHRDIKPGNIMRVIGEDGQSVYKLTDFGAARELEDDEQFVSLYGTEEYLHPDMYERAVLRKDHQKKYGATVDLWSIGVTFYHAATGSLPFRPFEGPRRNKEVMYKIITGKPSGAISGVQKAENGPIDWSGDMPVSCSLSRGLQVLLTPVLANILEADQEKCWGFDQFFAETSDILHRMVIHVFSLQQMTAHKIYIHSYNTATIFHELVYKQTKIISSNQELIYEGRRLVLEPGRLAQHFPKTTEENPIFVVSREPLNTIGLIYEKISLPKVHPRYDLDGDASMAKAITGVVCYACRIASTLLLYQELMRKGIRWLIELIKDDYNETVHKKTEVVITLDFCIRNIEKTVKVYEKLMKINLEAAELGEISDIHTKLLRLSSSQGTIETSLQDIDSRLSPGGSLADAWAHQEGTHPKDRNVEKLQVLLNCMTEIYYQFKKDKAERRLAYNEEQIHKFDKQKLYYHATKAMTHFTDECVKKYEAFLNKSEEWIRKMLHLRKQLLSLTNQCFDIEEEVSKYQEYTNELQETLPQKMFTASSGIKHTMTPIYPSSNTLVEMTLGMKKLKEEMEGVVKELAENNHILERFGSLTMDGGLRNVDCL
Chain of Mitogen-activated protein kinase 14 (Homo sapiens) (Q16539 whole entry): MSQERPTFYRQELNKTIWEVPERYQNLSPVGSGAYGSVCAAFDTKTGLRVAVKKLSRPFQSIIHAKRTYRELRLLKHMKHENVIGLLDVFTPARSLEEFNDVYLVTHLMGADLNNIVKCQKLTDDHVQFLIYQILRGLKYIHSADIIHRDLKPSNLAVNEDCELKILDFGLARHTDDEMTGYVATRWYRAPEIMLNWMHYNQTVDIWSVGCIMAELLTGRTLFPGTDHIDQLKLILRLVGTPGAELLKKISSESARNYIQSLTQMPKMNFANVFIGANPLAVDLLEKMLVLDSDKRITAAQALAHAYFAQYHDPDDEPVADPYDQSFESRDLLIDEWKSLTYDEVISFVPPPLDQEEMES
Chain of Inhibitor of nuclear factor kappa-B kinase subunit beta (Homo sapiens) (O14920 whole entry): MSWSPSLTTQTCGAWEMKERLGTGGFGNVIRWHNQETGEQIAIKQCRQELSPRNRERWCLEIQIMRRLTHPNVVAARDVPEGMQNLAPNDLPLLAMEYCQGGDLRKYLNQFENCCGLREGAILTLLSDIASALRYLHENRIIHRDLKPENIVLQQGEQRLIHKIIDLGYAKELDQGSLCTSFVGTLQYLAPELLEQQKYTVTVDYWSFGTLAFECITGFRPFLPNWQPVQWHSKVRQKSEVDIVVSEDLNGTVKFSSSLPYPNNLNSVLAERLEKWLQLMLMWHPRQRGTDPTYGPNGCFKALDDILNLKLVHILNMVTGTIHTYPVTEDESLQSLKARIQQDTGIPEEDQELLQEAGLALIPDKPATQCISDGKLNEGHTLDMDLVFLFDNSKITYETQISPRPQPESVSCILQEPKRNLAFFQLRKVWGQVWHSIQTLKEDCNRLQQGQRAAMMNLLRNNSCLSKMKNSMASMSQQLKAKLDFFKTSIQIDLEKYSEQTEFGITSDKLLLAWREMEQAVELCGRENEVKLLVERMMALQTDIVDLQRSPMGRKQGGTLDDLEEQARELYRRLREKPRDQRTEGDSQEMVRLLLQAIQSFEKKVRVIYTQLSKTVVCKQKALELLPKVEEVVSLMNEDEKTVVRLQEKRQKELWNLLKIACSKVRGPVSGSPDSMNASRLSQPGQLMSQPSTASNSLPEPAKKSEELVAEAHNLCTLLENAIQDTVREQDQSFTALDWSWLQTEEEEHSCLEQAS
Chain of Mitogen-activated protein kinase kinase kinase 7 (Homo sapiens) (O43318 whole entry): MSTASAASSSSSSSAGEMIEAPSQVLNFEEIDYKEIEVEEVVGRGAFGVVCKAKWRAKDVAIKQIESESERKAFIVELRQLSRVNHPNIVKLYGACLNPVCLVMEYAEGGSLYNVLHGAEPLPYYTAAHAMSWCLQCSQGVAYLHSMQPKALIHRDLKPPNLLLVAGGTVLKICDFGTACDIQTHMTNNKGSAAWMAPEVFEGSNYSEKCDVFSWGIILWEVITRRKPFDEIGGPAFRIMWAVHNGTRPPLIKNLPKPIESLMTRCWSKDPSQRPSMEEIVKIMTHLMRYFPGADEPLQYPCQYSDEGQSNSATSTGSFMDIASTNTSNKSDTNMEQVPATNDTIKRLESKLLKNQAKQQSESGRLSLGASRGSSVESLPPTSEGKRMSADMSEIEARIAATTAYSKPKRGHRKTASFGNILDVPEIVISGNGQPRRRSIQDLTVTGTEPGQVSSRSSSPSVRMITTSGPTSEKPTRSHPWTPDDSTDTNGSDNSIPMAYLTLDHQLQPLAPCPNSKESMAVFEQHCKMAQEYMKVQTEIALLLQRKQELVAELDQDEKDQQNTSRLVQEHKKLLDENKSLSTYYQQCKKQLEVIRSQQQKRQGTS
Chain of Receptor-interacting serine/threonine-protein kinase 2 (Homo sapiens) (O43353 whole entry): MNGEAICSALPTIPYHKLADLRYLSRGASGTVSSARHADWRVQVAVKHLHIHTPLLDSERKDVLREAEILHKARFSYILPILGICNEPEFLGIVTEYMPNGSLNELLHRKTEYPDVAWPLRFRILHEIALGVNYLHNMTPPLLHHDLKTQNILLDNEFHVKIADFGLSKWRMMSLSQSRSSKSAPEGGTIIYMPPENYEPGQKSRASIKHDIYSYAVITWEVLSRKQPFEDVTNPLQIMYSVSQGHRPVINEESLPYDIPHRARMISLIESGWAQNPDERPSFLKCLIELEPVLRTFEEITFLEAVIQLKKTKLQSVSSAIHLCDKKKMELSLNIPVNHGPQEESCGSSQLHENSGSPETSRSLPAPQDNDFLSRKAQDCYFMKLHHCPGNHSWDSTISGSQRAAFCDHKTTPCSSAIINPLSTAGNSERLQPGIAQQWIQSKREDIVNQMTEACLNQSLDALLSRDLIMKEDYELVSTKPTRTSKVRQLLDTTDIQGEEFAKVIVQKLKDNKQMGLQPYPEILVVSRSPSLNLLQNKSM

`COc1cc(/C=C/C(=O)CC(=O)/C=C/c2ccc(O)c(OC)c2)ccc1O` [CURCUMIN]: the Activity entry in series [1] was “Non-toxic”. For the same compound, the inhibition in series [2] worked out at 97%.

As to `Oc1ccc(C2CC(c3cccs3)=NN2c2ccc(C(F)(F)F)cc2)cc1` (centres undefined), the Activity entry in series [1] is given as “Non-toxic”. Besides, the IC50 in series [3] was 400 nM; in series [4] it was 2900 nM. For the same compound, the inhibition in series [5] was 45.9%; in [2], 69%.

`CC(C)(C)C1=NN(c2ccc(Cl)cc2)C(c2ccc(O)cc2)C1` (centres undefined): the inhibition result in [6], in series [7], in series [8], in [9] and in series [10] was “inactive” in each case. Besides, the Activity entry in series [1] is “Non-toxic”. The inhibition in series [2] was determined as 50%; in [11], 10%.

For `Oc1ccc(C2CC(c3ccccc3O)=NN2c2ccc(Cl)cc2)cc1` (centres undefined), the Activity result in series [1] was “Non-toxic”. The IC50 in series [3] turned out to be 1500 nM; in series [12] it was 3100 nM. Further, the Ratio IC50 in series [13] was determined as 2.1. The compound further yielded an inhibition in [5] of 13.4%.

Turning to `CC(C)(C)C1=NN(c2ccccc2)C(c2ccc(O)cc2)C1` (centres undefined), the Activity entry in series [1] is reported as “Non-toxic”. Further, the inhibition in series [2] is 32%.

As to `CC(C)(C)C1=NN(c2ccccc2Cl)C(c2ccc(O)cc2)C1` (centres undefined), in [1], the Activity entry is “Non-toxic”. In addition, in [2], the inhibition was 26%.

Take `Oc1ccc(C2CC(c3cccs3)=NN2c2ccc(Br)cc2)cc1` (centres undefined): the Activity entry in [1] was “Non-toxic”. The values for the IC50 in series [3] and in series [12] were 500 nM and 1000 nM, respectively. Moreover, in [13], the Ratio IC50 amounted to 2. For the same compound, the inhibition in [5] turned out to be 21.4%; in [2], 65%.

In the case of `Cn1cc(C2=C(c3cn(CCCSC(=N)N)c4ccccc34)C(=O)NC2=O)c2ccccc21`, in series [7], the inhibition result was “Active”. For the same compound, the inhibition entry in series [14] and in [15] was “inactive” throughout.

Turning to `CC(C)(C)C1=NN(c2ccc(Cl)cc2)C(c2ccc(O)c(Cl)c2)C1` (centres undefined), the Activity result in series [1] was “Non-toxic”. Moreover, the IC50 in series [3] was 700 nM; in [12], 14800 nM; in series [4] it was 2900 nM. Moreover, in [13], the Ratio IC50 turned out to be 20.8. In addition, the inhibition in series [5] was 0%.

A word on the inhibition: it is the drop in the measured response relative to a control, in per cent. One may read the IC50 as the concentration that inhibits the measured activity by half.
